This is an account of results in ChEMBL document CHEMBL1154897, “HPLC-based activity profiling: discovery of piperine as a positive GABA(A) receptor modulator targeting a benzodiazepine-independent binding site” (J Nat Prod, 2010).

The source made the active and inactive calls. The rule behind the calls is not given here.

In experiment [1] the test system is Oocyte. Kind of experiment: Activation of rat GABA alpha-1-beta-2-gamma-2 receptor expressed in xenopus oocytes assessed as potentiation of GABA-induced chloride current at 100 uM after 90 secs by two […] electrode voltage clamp assay. Format: cell-based. In short, it runs like this:
(§1)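 Rat α1, β2, γ2S cRNAs (1:1:10) injected into collagenase-defolliculated Xenopus oocytes, stored at 18 °C in ND96, recorded on days 1–5. Two-microelectrode voltage clamp at −70 mV. Bath: 90 mM NaCl, 1 mM KCl, 1 mM MgCl2, 1 mM CaCl2, 5 mM HEPES, pH 7.4. Cells with maximal currents > 3 μA discarded. Solutions delivered by automated fast perfusion.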

Experiment [2] deals with Oocyte. Kind of experiment: Activation of rat GABA alpha-1-beta-2-gamma-2 receptor expressed in xenopus oocytes assessed as potentiation of chloride current at 100 uM after 90 secs by two […] electrode voltage clamp assay. Format: cell-based. In short, it runs like this:
as §1

Experiment [3] relates to Oocyte. Briefly: (§2) Activation of rat GABA alpha-1-beta-2-gamma-2 receptor expressed in xenopus oocytes assessed as potentiation of GABA-induced chloride current after 90 secs by two […] electrode voltage clamp assay. The class given is cell-based. The method, boiled down: (§3)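 Xenopus oocytes injected with rat α1, β2, γ2S cRNAs (1:1:10), kept at 18 °C in ND96, recorded days 1–5. Two-electrode voltage clamp at −70 mV in bath containing 90 mM NaCl, 1 mM KCl, 1 mM MgCl2, 1 mM CaCl2, 5 mM HEPES, pH 7.4. Compound (1–300 μM) preapplied 90 s, then coapplied with GABA EC5–10 by fast perfusion. Values n = 3.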

A short description of experiment [4]: as §2. The class given is cell-based. To be noted: Oocyte. In short, it runs like this: as §3
Experiment [5] concerns Oocyte. Briefly: Activation of rat GABA alpha-1-beta-2-gamma-2 receptor expressed in xenopus oocytes assessed as potentiation of GABA-induced chloride current at 300 uM after 90 secs by two […] electrode voltage clamp assay. The class given is cell-based. In short, it runs like this: as §1
The nature of experiment [6]: Displacement of [3H]-flumazenil from GABAA receptor. (In general: Loss of bound radioactivity is the signal in a displacement assay; it reports binding, not function.)
Experiment [7] has as its system Oocyte. Briefly: Activation of rat GABA alpha-1-beta-2-gamma-2 receptor expressed in xenopus oocytes assessed as potentiation of GABA-induced chloride current at 100 uM after 90 secs by two […] electrode voltage clamp assay in presence of 1 uM Diazepam. The class given is cell-based. The method, boiled down: as §1
For experiment [8], the system named is Oocyte. Kind of experiment: Activation of rat GABA alpha-1-beta-2-gamma-2 receptor expressed in xenopus oocytes assessed as potentiation of GABA-induced chloride current at 300 uM after 90 secs by two […] electrode voltage clamp assay relative to control in presence of flumazenil. Format: cell-based. The method, boiled down:
as §1

As for `CC(C)CNC(=O)/C=C/C=C/c1ccc2c(c1)OCO2`, the Activity with Oocyte [1] was -10%. In the experiment with Oocyte [2], the result was inactive.

`O=C(/C=C/C=C/c1ccc2c(c1)OCO2)N1CCCC1`: the Activity in the experiment on Oocyte [1] is -29%. Also, the result in the experiment with Oocyte [2] was inactive.

With `O=C(CCCC/C=C/c1ccc2c(c1)OCO2)N1CCCCC1`, the Activity in the experiment with Oocyte [1] is 32%. In addition, in the experiment with Oocyte [2], the outcome was inactive.

With `O=C(/C=C/CCc1ccc2c(c1)OCO2)N1CCCCC1` [PIPERANINE], the Activity result in the experiment on Oocyte [3] was “Dose-dependent effect”; in the experiment with Oocyte [5], 187%; in the experiment on Oocyte [1], 138%. Besides, the EC50 in experiment [4] came to 56 µM. Besides, the result in the experiment with Oocyte [2] was inactive.

For `O=C(/C=C/C=C/c1ccc2c(c1)OCO2)N1CCCCC1` [PIPERINE], the Activity result in the experiment with Oocyte [3] is “Dose-dependent effect”; with Oocyte [5], 302%; in the experiment on Oocyte [7], 391%; with Oocyte [8] it was 334%; with Oocyte [1], 226%. For the same compound, the concentration giving a half-maximal response (EC50) in experiment [4] turned out to be 52 µM. The same compound came in with an IC50 in experiment [6] of 1200 µM. In addition, in the experiment with Oocyte [2], the result was inactive.

As a reminder, the EC50 is the midpoint of the concentration-response curve. As usually defined, the IC50 is the concentration that inhibits the measured activity by half.
